In data set [1] the target is T1, Tubulin (Homo sapiens) (UniProt P68371+Q9H4B7+P0DPH7+P68366+Q13509+Q71U36+P04350+Q3ZCM7+P07437+P68363+Q9BQE3+Q6PEY2+Q13885+Q9BVA1+Q9BUF5). In words: Stabilization of microtubules in human QBI293 cells assessed as fold change in acetylated tubulin levels at 10 uM after 4 hrs by ELISA relative to cevipabulin. The class given is cell-based. For orientation: In an ELISA, binding on a coated surface is turned into a signal by an enzyme label.

Data set [2] concerns the target T1, Tubulin (Homo sapiens). In words: Stabilization of microtubules in human QBI293 cells assessed as increase in acetylated tubulin levels after 4 hrs by ELISA. Type of data set: cell-based. A digest of the protocol: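 QBI293 cells are grown in DMEM with 10% FBS, 2 mM L-glutamine and penicillin/streptomycin, plated at 6 × 10^5 cells/well and incubated overnight. […] Acetyl- and total α-tubulin in whole-cell extract supernatants are measured by ELISA against standard curves, with protein by BCA. Values are fold-change over DMSO; AcTub is also given relative to 100 nM cevipabulin positive control. Significance is by one-way ANOVA.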

The target in data set [3] is T1, Tubulin (Homo sapiens). Briefly: Stabilization of microtubules in human QBI293 cells assessed as fold change in alpha tubulin levels at 1 uM after 4 hrs by ELISA relative to DMSO. The class given is cell-based. The method, boiled down: (§1)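 QBI293 cells were grown in DMEM with 10% FBS, 2 mM L-glutamine and penicillin/streptomycin, then plated at 6 × 10^5 cells/well and left overnight. Medium was replaced with fresh medium holding vehicle (DMSO) or compound, and cells were incubated 4 h. Whole-cell extract supernatants were protein-normalized by BCA assay. AcTub and α-tubulin were quantified by ELISA against standard curves. Values are fold-change over DMSO, analysed by one-way ANOVA.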

Data set [4] addresses T1, Tubulin (Homo sapiens). Briefly: Stabilization of microtubules in human QBI293 cells assessed as fold change in acetylated tubulin levels at 1 uM after 4 hrs by ELISA relative to DMSO. The class given is cell-based. The method, boiled down:
as §1

Data set [5] concerns the target T1, Tubulin (Homo sapiens). In words: Stabilization of microtubules in human QBI293 cells assessed as fold change in alpha tubulin levels at 10 uM after 4 hrs by ELISA relative to DMSO. The class given is cell-based. A digest of the protocol:
as §1

Data set [6] addresses T1, Tubulin (Homo sapiens). In words: Stabilization of microtubules in human QBI293 cells assessed as fold change in acetylated tubulin levels at 1 uM after 4 hrs by ELISA relative to cevipabulin. Type of data set: cell-based.
For data set [7], the target named is T1, Tubulin (Homo sapiens). Briefly: Stabilization of microtubules in human QBI293 cells assessed as fold change in acetylated tubulin levels at 10 uM after 4 hrs by ELISA relative to DMSO. The class given is cell-based. A digest of the protocol:
as §1

The nature of data set [8]: n-octanol-water distribution coefficient, log D of the compound at pH 7.4 by shake flask method. Type of data set: physicochemical. A digest of the protocol:
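Distribution coefficient between n-octanol and water at pH 7.4, measured by shake-flask method.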

Usually logD stands for lipophilicity at a set pH, counting ionised and neutral species.

On to `C[C@@H](Nc1c(-c2c(F)cc(F)cc2F)c(Cl)nc2ncnn12)C(F)(F)F`, for which the fold change (FC) on Tubulin (Homo sapiens) [1] amounted to 0.43; on Tubulin (Homo sapiens) [3] it was 1.23; on Tubulin (Homo sapiens) [4] it was 1.39; on Tubulin (Homo sapiens) [5], 1.47; on Tubulin (Homo sapiens) [6], 0.24; on Tubulin (Homo sapiens) [7] it was 2.47. Further, the Activity entry on Tubulin (Homo sapiens) [2] was “Dose-dependent effect”.
For the molecule `C[C@H](Nc1c(-c2c(F)cccc2F)c(Cl)nc2ncnn12)C(F)(F)F`, the fold change (FC) was 0.39 at Tubulin (Homo sapiens) [1]; 1.06 at Tubulin (Homo sapiens) [3]; 2.2 on Tubulin (Homo sapiens) [4]; 1.02 at Tubulin (Homo sapiens) [5]; 0.16 at Tubulin (Homo sapiens) [6]; 5.28 on Tubulin (Homo sapiens) [7]. For the same molecule, the Activity result on Tubulin (Homo sapiens) [2] is “Dose-dependent effect”.
Take `C[C@H](Nc1c(-c2ccc(F)c(F)c2F)c(Cl)nc2ncnn12)C(F)(F)F`: the fold change (FC) at Tubulin (Homo sapiens) [1] is 0.34; at Tubulin (Homo sapiens) [3], 1.11; at Tubulin (Homo sapiens) [4], 1.5; at Tubulin (Homo sapiens) [5], 0.88; at Tubulin (Homo sapiens) [6], 0.12; on Tubulin (Homo sapiens) [7] it was 4.28. Besides, the Activity entry at Tubulin (Homo sapiens) [2] is “Dose-dependent effect”.
Take `CC(Nc1c(-c2c(F)cc(F)cc2F)c(Cl)nc2ncnn12)C(F)F` (stereo not drawn): the fold change (FC) at Tubulin (Homo sapiens) [1] was 0.35; at Tubulin (Homo sapiens) [3] it was 1.19; on Tubulin (Homo sapiens) [4], 1.28; at Tubulin (Homo sapiens) [5] it was 1.17; on Tubulin (Homo sapiens) [6], 0.3; on Tubulin (Homo sapiens) [7], 1.82. In addition, the Activity entry at Tubulin (Homo sapiens) [2] is “Dose-dependent effect”.
As to `Fc1cc(F)c(-c2c(Cl)nc3ncnn3c2N2CCCCC2)c(F)c1`, the fold change (FC) at Tubulin (Homo sapiens) [1] came out at 0.33; at Tubulin (Homo sapiens) [3], 1.23; at Tubulin (Homo sapiens) [4], 2.21; on Tubulin (Homo sapiens) [5], 1.2; at Tubulin (Homo sapiens) [6], 0.13; on Tubulin (Homo sapiens) [7] it was 5.84. Also, on Tubulin (Homo sapiens) [2], the Activity result is “Dose-dependent effect”.
In the case of `C[C@H](Nc1c(-c2ccc(F)c(F)c2)c(Cl)nc2ncnn12)C(F)(F)F`, the fold change (FC) is 0.12 on Tubulin (Homo sapiens) [1]; 1.01 at Tubulin (Homo sapiens) [3]; 1.85 on Tubulin (Homo sapiens) [4]; 1.13 on Tubulin (Homo sapiens) [5]; 0.05 on Tubulin (Homo sapiens) [6]; 4.76 at Tubulin (Homo sapiens) [7]. The Activity entry at Tubulin (Homo sapiens) [2] is “Dose-dependent effect”.
As for `C[C@H](Nc1c(-c2c(F)cc(C(F)(F)F)cc2F)c(Cl)nc2ncnn12)C(F)(F)F`, the fold change (FC) is 0.16 at Tubulin (Homo sapiens) [1]; 1.06 at Tubulin (Homo sapiens) [3]; 1.09 at Tubulin (Homo sapiens) [4]; 1.02 at Tubulin (Homo sapiens) [5]; 0.13 at Tubulin (Homo sapiens) [6]; 1.39 on Tubulin (Homo sapiens) [7]. In addition, the Activity result on Tubulin (Homo sapiens) [2] is “Dose-dependent effect”.
On to `C[C@H](Nc1c(-c2cc(F)ccc2F)c(Cl)nc2ncnn12)C(F)(F)F`, for which the fold change (FC) came out at 0.22 on Tubulin (Homo sapiens) [1]; 1.05 on Tubulin (Homo sapiens) [3]; 1.4 on Tubulin (Homo sapiens) [4]; 0.9 at Tubulin (Homo sapiens) [5]; 0.07 on Tubulin (Homo sapiens) [6]; 4.1 on Tubulin (Homo sapiens) [7]. Besides, at Tubulin (Homo sapiens) [2], the Activity entry is “Dose-dependent effect”.
`CC(C)CNc1c(-c2c(F)cc(F)cc2F)c(Cl)nc2ncnn12`: the fold change (FC) at Tubulin (Homo sapiens) [1] was 0.53; at Tubulin (Homo sapiens) [3], 1.3; on Tubulin (Homo sapiens) [4], 1.63; at Tubulin (Homo sapiens) [5] it was 0.99; on Tubulin (Homo sapiens) [6] it was 0.38; on Tubulin (Homo sapiens) [7], 2.28. Further, the Activity result on Tubulin (Homo sapiens) [2] is “Dose-dependent effect”.
Take `C[C@H](Nc1c(-c2ccc(F)cc2)c(Cl)nc2ncnn12)C(F)(F)F`: the fold change (FC) on Tubulin (Homo sapiens) [1] amounted to 0.16; on Tubulin (Homo sapiens) [3], 1.04; on Tubulin (Homo sapiens) [4], 1.05; at Tubulin (Homo sapiens) [5], 1.13; on Tubulin (Homo sapiens) [6], 0.07; on Tubulin (Homo sapiens) [7], 2.41. For the same molecule, the Activity result at Tubulin (Homo sapiens) [2] was “Dose-dependent effect”.
As for `CC(CF)Nc1c(-c2c(F)cc(F)cc2F)c(Cl)nc2ncnn12` (stereo not drawn), the fold change (FC) amounted to 0.35 on Tubulin (Homo sapiens) [1]; 0.92 on Tubulin (Homo sapiens) [3]; 1.32 at Tubulin (Homo sapiens) [4]; 1.09 at Tubulin (Homo sapiens) [5]; 0.3 on Tubulin (Homo sapiens) [6]; 1.5 at Tubulin (Homo sapiens) [7]. For the same molecule, the Activity entry at Tubulin (Homo sapiens) [2] was “Dose-dependent effect”.
Consider `C[C@H](Nc1c(-c2c(F)cc([N+](=O)[O-])cc2F)c(Cl)nc2ncnn12)C(F)(F)F`, for which the fold change (FC) at Tubulin (Homo sapiens) [1] came out at 1.23; on Tubulin (Homo sapiens) [3] it was 0.96; on Tubulin (Homo sapiens) [4], 3.24; at Tubulin (Homo sapiens) [5], 0.94; at Tubulin (Homo sapiens) [6], 0.6; on Tubulin (Homo sapiens) [7] it was 6.65. At Tubulin (Homo sapiens) [2], the Activity result is “Dose-dependent effect”.
For the molecule `C[C@H](Nc1c(-c2ccccc2)c(Cl)nc2ncnn12)C(F)(F)F`, the fold change (FC) amounted to 0.3 at Tubulin (Homo sapiens) [1]; 1.09 on Tubulin (Homo sapiens) [3]; 1.11 at Tubulin (Homo sapiens) [4]; 1.03 at Tubulin (Homo sapiens) [5]; 0.12 at Tubulin (Homo sapiens) [6]; 2.07 on Tubulin (Homo sapiens) [7]. Moreover, the Activity result at Tubulin (Homo sapiens) [2] was “Dose-dependent effect”.
Take `Fc1cc(F)c(-c2c(Cl)nc3ncnn3c2N2CCCC2)c(F)c1`: the fold change (FC) on Tubulin (Homo sapiens) [1] turned out to be 0.16; on Tubulin (Homo sapiens) [3], 1.12; on Tubulin (Homo sapiens) [4] it was 1.14; on Tubulin (Homo sapiens) [5], 1.18; at Tubulin (Homo sapiens) [6], 0.07; on Tubulin (Homo sapiens) [7] it was 2.74. Further, the Activity entry at Tubulin (Homo sapiens) [2] was “Dose-dependent effect”.
Turning to `Fc1cc(F)c(-c2c(Cl)nc3ncnn3c2NC2CCCC2)c(F)c1`, the fold change (FC) came out at 0.45 on Tubulin (Homo sapiens) [1]; 1.03 on Tubulin (Homo sapiens) [3]; 2.03 at Tubulin (Homo sapiens) [4]; 0.98 at Tubulin (Homo sapiens) [5]; 0.27 at Tubulin (Homo sapiens) [6]; 4.83 on Tubulin (Homo sapiens) [7]. Moreover, at Tubulin (Homo sapiens) [2], the Activity result is “Dose-dependent effect”.
As to `Fc1cc(F)c(-c2c(Cl)nc3ncnn3c2NC2CCCCC2)c(F)c1`, the fold change (FC) on Tubulin (Homo sapiens) [1] amounted to 0.23; on Tubulin (Homo sapiens) [3], 1.07; at Tubulin (Homo sapiens) [4], 1.13; on Tubulin (Homo sapiens) [5] it was 0.99; on Tubulin (Homo sapiens) [6] it was 0.07; on Tubulin (Homo sapiens) [7], 3.51. Moreover, the Activity result on Tubulin (Homo sapiens) [2] is “Dose-dependent effect”.
With `CC(C)[C@@H](C)Nc1c(-c2ccc(C#N)cc2F)c(Cl)nc2ncnn12` (stereo in doubt; 67), the logD in data set [8] (n-octanol/water, read-out: logD) came to 2.9.
With `CC(C)[C@@H](C)Nc1c(-c2ccc(C#N)cc2F)c(Cl)nc2ncnn12` (stereo in doubt; 68), the logD in data set [8] (octanol/water) was determined as 2.67.
Take `Fc1cc(F)c(-c2c(Cl)nc3ncnn3c2N2CCC2)c(F)c1`: the fold change (FC) came to 0.32 at Tubulin (Homo sapiens) [1]; 0.96 on Tubulin (Homo sapiens) [3]; 0.98 at Tubulin (Homo sapiens) [4]; 1.17 at Tubulin (Homo sapiens) [5]; 0.26 at Tubulin (Homo sapiens) [6]; 1.22 on Tubulin (Homo sapiens) [7]. Further, the Activity entry at Tubulin (Homo sapiens) [2] is “Dose-dependent effect”.
With `Fc1cc(F)c(-c2c(Cl)nc3ncnn3c2N2CCCCCCC2)c(F)c1`, the fold change (FC) on Tubulin (Homo sapiens) [1] is 0.7; at Tubulin (Homo sapiens) [3], 1.01; on Tubulin (Homo sapiens) [4], 3.7; on Tubulin (Homo sapiens) [5], 1.28; at Tubulin (Homo sapiens) [6], 0.36; at Tubulin (Homo sapiens) [7], 7.16. Moreover, at Tubulin (Homo sapiens) [2], the Activity entry is “Dose-dependent effect”.

Source of the values: ChEMBL document CHEMBL4732138, “Evaluation of the Structure-Activity Relationship of Microtubule-Targeting 1,2,4-Triazolo[1,5-a]pyrimidines Identifies New Candidates for Neurodegenerative Tauopathies” (J Med Chem, 2021).
